# In ChEMBL document CHEMBL4304834, “3-Amino-chromanes and Tetrahydroquinolines as Selective 5-HT2B, 5-HT7, or σ1 Receptor Ligands” (ACS Med Chem Lett, 2019):
# Key:
# Assay type in all cases: cell-based
# [1] = molecular target: T1, Alpha-1A adrenergic receptor (Homo sapiens, UniProt P35348); assay: Displacement of [3H]-Prazosin from human recombinant adrenergic alpha1A receptor expressed in cells after 90 mins by microbeta scintillation counting method
# T1 sequence (P35348 whole entry): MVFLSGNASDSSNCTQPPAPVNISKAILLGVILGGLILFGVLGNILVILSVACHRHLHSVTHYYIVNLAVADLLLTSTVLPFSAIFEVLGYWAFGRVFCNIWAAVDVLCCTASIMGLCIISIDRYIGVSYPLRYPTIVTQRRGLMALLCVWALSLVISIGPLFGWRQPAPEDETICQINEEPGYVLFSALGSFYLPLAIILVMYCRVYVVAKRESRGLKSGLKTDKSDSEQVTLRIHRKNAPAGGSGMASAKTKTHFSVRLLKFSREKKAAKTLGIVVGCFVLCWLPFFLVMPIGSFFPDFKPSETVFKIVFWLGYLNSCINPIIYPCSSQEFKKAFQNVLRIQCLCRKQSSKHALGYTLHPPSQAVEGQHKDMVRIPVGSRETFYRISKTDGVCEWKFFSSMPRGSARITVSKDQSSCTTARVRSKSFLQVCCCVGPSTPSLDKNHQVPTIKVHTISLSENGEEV
# Outline: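 Radioligand binding was run by the NIMH Psychoactive Drug Screening Program. Compounds were first screened at 10 μM. Those giving ≥50% binding were taken to full competition curves. Ki is reported as pKi from a sigmoidal curve fit of triplicate measurements in a single experiment; the error is the curve-fit error.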
# [2] = molecular target: 5-hydroxytryptamine receptor 2A (Homo sapiens, UniProt P28223); assay: Displacement of [3H]-Ketanserin from human recombinant 5-HT2A receptor transiently expressed in HEKT cells at 10 uM after 90 mins by microbeta scintillation counting method relative to control
# Outline: (§1)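 Radioligand binding run by the NIMH Psychoactive Drug Screening Program. […] Otherwise Ki comes from sigmoidal curve fits of triplicate measurements in a single experiment, or is averaged over repeated experiments each run in triplicate.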
# [3] = molecular target: 5-hydroxytryptamine receptor 7 (Homo sapiens, UniProt P34969); assay: Displacement of [3H]-LSD from human recombinant 5-HT7 receptor expressed in stable HEK cells at 10 uM after 90 mins by microbeta scintillation counting method relative to control; outline: as §1
# [4] = molecular target: T2, D(4) dopamine receptor (Homo sapiens) (UniProt P21917); assay: Displacement of [3H]-methylspiperone from human recombinant dopamine D4 receptor expressed in Stable HEK cells at 10 uM after 90 mins by microbeta scintillation counting method relative to control
# T2 sequence (whole entry): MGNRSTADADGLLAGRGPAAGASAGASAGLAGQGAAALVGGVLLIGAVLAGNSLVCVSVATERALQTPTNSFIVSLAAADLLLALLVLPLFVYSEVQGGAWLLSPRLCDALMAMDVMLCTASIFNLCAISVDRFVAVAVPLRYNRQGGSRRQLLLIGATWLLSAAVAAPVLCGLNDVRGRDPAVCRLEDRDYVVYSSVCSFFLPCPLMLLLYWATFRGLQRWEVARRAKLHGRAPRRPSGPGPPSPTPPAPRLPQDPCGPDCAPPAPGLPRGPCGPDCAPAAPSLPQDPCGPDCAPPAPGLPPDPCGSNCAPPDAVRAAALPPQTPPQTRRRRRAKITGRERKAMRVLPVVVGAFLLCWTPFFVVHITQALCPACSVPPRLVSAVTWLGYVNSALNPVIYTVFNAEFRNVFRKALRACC
# [5] = molecular target: T3, Muscarinic acetylcholine receptor M1 (Homo sapiens) (UniProt P11229); assay: Displacement of [3H]-QNB/[3H]-NMS from human recombinant Muscarinic acetylcholine M1 receptor expressed in stable CHO cells at 10 uM after 90 mins by microbeta scintillation counting method relative to control
# T3 sequence (whole entry): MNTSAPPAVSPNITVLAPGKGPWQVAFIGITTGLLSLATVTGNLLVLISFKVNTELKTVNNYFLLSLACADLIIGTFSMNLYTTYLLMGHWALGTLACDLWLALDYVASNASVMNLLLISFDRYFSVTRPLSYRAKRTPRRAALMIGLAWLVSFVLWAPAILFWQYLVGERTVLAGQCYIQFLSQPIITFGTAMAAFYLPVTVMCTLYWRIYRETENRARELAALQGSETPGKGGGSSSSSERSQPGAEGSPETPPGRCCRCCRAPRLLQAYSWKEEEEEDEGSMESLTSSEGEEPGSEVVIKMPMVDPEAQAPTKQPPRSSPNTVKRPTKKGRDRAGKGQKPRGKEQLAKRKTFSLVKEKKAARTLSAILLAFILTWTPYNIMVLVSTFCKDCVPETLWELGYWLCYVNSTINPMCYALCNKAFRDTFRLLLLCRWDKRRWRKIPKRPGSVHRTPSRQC
# [6] = molecular target: T4, Muscarinic acetylcholine receptor M5 (Homo sapiens) (UniProt P08912); assay: Displacement of [3H]-QNB/[3H]-NMS from human recombinant Muscarinic acetylcholine M5 receptor expressed in stable CHO cells at 10 uM after 90 mins by microbeta scintillation counting method relative to control
# T4 sequence (whole entry): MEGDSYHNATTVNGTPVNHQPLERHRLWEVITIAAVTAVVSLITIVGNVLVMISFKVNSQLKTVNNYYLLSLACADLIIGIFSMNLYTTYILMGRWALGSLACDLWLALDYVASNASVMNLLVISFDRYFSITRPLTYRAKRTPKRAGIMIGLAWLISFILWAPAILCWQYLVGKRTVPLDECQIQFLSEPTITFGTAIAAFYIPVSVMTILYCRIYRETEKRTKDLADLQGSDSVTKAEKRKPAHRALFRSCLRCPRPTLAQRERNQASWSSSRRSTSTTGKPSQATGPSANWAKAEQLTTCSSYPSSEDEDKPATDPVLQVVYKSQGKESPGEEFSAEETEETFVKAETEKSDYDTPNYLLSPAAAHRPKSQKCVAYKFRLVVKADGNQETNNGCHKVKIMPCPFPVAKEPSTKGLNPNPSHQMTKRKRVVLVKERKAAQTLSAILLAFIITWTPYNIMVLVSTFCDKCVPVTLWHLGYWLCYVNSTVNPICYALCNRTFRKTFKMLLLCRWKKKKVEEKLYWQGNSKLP
# [7] = molecular target: Sigma intracellular receptor 2 (Homo sapiens, UniProt Q5BJF2); assay: Displacement of […] from human recombinant sigma2 receptor expressed in HEKT cells at 10 uM after 90 mins by microbeta scintillation counting method relative to control; outline: as §1
# [8] = molecular target: Alpha-2B adrenergic receptor (Homo sapiens) (UniProt P18089); assay: Displacement of [3H]-Rauwolscine from human recombinant adrenergic Alpha2B receptor expressed in HEKT cells at 10 uM after 90 mins by microbeta scintillation counting method relative to control
# Histamine H1 receptor = Histamine H1 receptor (Homo sapiens, UniProt P35367); assay: Displacement of [3H]-Pyrilamine from human recombinant histamine H1 receptor expressed in stable HEK cells at 10 uM after 90 mins by microbeta scintillation counting method relative to control
# Mu-type opioid receptor = Mu-type opioid receptor (Homo sapiens, UniProt P35372); assay: Displacement of [3H]-DAMGO from human recombinant MOR receptor expressed in stable HEK cells at 10 uM after 90 mins by microbeta scintillation counting method relative to control; outline: as §1
# Sequence of Mu-type opioid receptor (P35372 whole entry): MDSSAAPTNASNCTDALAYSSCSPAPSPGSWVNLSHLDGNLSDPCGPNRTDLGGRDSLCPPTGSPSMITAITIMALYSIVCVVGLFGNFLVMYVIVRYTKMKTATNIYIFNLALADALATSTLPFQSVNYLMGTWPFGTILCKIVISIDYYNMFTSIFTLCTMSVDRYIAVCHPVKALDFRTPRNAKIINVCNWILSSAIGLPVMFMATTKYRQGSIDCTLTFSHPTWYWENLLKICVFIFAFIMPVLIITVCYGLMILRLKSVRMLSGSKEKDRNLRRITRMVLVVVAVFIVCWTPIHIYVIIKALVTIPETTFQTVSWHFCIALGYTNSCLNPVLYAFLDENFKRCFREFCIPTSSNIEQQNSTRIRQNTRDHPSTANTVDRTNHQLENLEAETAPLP
# Sequence of Sigma intracellular receptor 2 (Q5BJF2 whole entry): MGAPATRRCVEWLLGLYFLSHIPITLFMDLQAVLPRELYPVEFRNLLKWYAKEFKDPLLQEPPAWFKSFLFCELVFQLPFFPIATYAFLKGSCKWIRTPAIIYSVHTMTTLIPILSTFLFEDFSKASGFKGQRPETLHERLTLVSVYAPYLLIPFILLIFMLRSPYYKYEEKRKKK
# Sequence of Histamine H1 receptor (P35367 whole entry): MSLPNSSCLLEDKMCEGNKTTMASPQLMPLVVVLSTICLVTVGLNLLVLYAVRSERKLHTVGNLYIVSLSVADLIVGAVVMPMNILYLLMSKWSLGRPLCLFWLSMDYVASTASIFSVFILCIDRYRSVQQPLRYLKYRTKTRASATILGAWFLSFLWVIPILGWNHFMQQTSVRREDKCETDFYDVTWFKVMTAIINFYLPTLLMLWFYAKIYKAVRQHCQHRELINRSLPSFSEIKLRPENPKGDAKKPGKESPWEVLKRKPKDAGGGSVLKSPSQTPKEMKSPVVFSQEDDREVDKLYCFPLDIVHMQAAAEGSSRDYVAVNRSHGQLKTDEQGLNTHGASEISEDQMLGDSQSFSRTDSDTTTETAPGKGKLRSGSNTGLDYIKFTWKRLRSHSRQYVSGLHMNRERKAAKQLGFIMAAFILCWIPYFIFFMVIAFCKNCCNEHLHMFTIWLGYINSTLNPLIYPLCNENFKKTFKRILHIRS
# Sequence of 5-hydroxytryptamine receptor 2A (P28223 whole entry): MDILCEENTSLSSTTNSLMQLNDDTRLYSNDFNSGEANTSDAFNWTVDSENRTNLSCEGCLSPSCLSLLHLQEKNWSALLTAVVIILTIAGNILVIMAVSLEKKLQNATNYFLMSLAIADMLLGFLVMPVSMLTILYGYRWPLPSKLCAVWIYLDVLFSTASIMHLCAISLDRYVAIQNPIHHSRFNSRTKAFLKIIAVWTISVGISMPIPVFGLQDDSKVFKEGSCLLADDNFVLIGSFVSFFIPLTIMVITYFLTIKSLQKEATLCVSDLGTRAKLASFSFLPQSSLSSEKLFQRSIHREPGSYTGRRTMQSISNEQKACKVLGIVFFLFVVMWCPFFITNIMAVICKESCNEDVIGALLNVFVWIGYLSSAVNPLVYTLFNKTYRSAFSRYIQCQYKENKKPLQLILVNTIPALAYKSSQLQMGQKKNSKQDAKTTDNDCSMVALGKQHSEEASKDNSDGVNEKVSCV
# Sequence of Alpha-2B adrenergic receptor (Homo sapiens) (P18089 whole entry): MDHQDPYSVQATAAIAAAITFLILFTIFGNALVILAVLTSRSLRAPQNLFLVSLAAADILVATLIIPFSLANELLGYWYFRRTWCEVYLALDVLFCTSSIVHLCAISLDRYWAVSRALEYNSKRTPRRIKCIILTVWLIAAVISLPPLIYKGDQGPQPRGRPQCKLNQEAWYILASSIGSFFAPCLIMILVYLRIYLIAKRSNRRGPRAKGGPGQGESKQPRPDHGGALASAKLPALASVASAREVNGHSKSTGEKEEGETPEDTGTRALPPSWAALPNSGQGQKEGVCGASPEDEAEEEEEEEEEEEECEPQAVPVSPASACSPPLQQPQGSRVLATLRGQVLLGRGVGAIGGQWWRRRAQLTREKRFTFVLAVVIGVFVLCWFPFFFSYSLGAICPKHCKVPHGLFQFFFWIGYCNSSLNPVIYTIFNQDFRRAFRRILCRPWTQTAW
# Sequence of 5-hydroxytryptamine receptor 7 (P34969 whole entry): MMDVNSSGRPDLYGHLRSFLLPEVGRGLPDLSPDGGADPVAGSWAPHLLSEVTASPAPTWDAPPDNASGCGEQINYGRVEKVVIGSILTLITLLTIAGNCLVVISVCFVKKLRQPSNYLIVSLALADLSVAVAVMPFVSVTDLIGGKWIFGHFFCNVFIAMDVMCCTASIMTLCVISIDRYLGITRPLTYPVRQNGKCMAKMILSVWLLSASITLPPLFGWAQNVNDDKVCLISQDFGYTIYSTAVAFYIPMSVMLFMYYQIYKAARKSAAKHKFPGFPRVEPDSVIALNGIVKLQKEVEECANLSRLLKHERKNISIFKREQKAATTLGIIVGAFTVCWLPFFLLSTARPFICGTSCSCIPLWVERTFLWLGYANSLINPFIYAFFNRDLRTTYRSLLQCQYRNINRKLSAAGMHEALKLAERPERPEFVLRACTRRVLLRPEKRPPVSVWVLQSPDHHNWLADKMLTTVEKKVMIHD
Structure (SMILES),Ki [1] [µM],inhibition [2] [%],inhibition [3] [%],inhibition [4] [%],inhibition [5] [%],inhibition [6] [%],inhibition [7] [%],inhibition [8] [%],inhibition (Histamine H1 receptor) [%],inhibition (Mu-type opioid receptor) [%]
CC[C@H]1c2cc(OC)ccc2CC[C@@]1(C)N (racemic),> 10,< 50,< 50,< 50,< 50,< 50,< 50,,,
CC[C@H]1c2cc(C)ccc2OC[C@@]1(C)N (racemic),> 10,< 50,< 50,< 50,< 50,< 50,< 50,< 50,< 50,< 50
CC[C@H]1c2ccccc2N(c2ccccc2)C[C@@]1(C)N (racemic),1.58,,,,,,,,,
C[C@@]12CN(c3ccccc3)c3ccccc3[C@@H]1CCN2 (racemic),> 10,,,,,,,,,
COc1cc(OC)c2c(c1)OC[C@@]1(C)NCC[C@@H]21 (racemic),> 10,,,< 50,< 50,< 50,< 50,< 50,< 50,< 50
